Data reported in PMC4535690 (Angewandte Chemie (International ed. in English), 2015).
Where a SMILES comes first, the peptide text is derived from it. The star is where a group is joined. Acetyl(thymin-1-yl) = Cc1cn(CC(=O)*)c(=O)[nH]c1=O; Adenin9ylacetyl = Nc1ncnc2c1ncn2CC(=O)*

Tests used:
HeLa cells = test: Biocompatibility; format: cell-based; conditions: 3 days incubation, single nucleopeptide (Figures S11 and S12)
Summary of the method: (§1)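 Nucleopeptides were tested singly and as two-component heterodimer mixtures. HeLa cells (24 h doubling time) were incubated for 3 days, and PC12 cells (92 h doubling time) for 7 days. Viability was then assessed as a measure of biocompatibility.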

PC12 cells = test: Biocompatibility; format: cell-based; conditions: 7 days incubation (Figures S10, S11 and S12)
Summary of the method: as §1

proteinase K = proteinase K (Parengyodontium album, UniProt P06873); test: Proteolytic stability on incubation with proteinase K; format: in vitro ADME; conditions: single component, 0.2 mg/mL in HEPES buffer pH 7.4; proteinase K 3.2 U/mL; 24 h at 37 °C (Figure 3A; KTTPV Figure S9)
Chain of proteinase K (P06873 106-384, species assumed): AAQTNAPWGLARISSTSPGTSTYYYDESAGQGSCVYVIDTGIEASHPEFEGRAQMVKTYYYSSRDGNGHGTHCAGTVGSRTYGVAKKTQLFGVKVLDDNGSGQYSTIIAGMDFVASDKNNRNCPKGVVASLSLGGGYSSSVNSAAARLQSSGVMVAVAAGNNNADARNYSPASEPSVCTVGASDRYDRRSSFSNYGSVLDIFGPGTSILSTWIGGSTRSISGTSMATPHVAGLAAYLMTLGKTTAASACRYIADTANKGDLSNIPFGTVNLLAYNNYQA

Cc1cn(CC(=O)N[C@@H](CCCCN)C(=O)N[C@H](C(=O)N[C@H](C(=O)N2CCC[C@H]2C(=O)N[C@H](C(=O)O)C(C)C)[C@@H](C)O)[C@@H](C)O)c(=O)[nH]c1=O [compound 1] ({Acetyl(thymin-1-yl)}-KTTPV-OH; N-terminus and C-terminus assumed)
Toxicity to HeLa cells (HeLa cells): no toxicity | Toxicity / inhibition of proliferation of PC12 cells (PC12 cells): no toxicity

CC(C)[C@H](NC(=O)[C@@H]1CCCN1C(=O)[C@@H](NC(=O)[C@@H](NC(=O)[C@H](CCCCN)NC(=O)Cn1cnc2c(N)ncnc21)[C@@H](C)O)[C@@H](C)O)C(=O)O [compound 2] (Adenin9ylacetyl-KTTPV-OH; N-terminus and C-terminus assumed)
Toxicity to HeLa cells (HeLa cells): no toxicity | Toxicity / inhibition of proliferation of PC12 cells (PC12 cells): no toxicity

LGFNI [compound 3]
Compound remained after incubating with proteinase K (proteinase K): hydrolyzes completely | Toxicity to HeLa cells (HeLa cells): no toxicity | Toxicity / inhibition of proliferation of PC12 cells (PC12 cells): no toxicity
